≈ marks a conversion by molar mass, not a printed value.
Columns and labels:
Prolyl endopeptidase = target: T1, Prolyl endopeptidase (Homo sapiens, UniProt P48147); test: In vitro inhibitory activity determined against prolyl oligopeptidase (PO) in human; Moderately active
T1 sequence (P48147 whole entry): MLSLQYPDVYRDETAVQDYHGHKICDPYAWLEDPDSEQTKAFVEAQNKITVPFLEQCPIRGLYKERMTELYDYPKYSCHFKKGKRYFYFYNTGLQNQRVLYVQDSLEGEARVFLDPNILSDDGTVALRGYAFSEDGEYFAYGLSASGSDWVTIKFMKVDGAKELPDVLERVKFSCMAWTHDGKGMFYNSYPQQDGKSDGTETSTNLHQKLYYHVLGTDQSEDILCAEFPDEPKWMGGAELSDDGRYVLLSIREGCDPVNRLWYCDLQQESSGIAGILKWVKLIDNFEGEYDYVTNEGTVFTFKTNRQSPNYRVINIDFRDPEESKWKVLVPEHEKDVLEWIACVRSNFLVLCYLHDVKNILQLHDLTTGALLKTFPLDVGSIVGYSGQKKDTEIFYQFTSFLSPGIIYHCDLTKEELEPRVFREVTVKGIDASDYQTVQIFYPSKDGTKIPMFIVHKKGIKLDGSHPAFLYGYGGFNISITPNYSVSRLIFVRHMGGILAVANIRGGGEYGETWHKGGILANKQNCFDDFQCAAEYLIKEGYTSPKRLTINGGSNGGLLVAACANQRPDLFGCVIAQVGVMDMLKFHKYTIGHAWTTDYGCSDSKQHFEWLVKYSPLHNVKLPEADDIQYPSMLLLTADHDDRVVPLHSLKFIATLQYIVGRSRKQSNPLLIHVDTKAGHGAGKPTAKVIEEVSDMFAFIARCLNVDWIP

[1] = test system: Trypanosoma brucei rhodesiense; test: Antiprotozoal activity against T. b. rhodesiense at a dose of 30 ug/mL
Leishmania donovani [2] = test: Antiprotozoal activity against Leishmania donovani was determined; details: read-out: ED50
KB [3] = test: Toxicity in Trypanosoma cruzi infected KB cells; assay type: functional; details: Homo sapiens, read-out: ED50 (the source's name)
Method in brief: (§1)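 Cytotoxicity was measured on KB cells, with podophyllotoxin as the reference drug.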

Leishmania donovani [4] = test: Antiprotozoal activity against Leishmania donovani at a dose of 30 ug/mL. Compound was toxic to host macrophages; assay type: functional
Method in brief: (§2)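 Leishmania donovani strain L82 was tested against test compounds, with pentostam as the reference drug.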

[5] = test system: Trypanosoma brucei rhodesiense; test: Antiprotozoal activity against T. b. rhodesiense at a dose of 10 ug/mL.; assay type: functional
Method in brief: (§3)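 Trypanosoma brucei rhodesiense strain STIB900 was tested, with pentamidine as the reference drug.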

KB [6] = test: Toxicity in Leishmania donovani infected KB cells; assay type: functional; details: Homo sapiens, read-out: ED50 (the source's name); method in brief: as §1
Leishmania donovani [7] = test: Antiprotozoal activity against Leishmania donovani at a dose of 10 ug/mL.; assay type: functional; method in brief: as §2
[8] = test system: Trypanosoma brucei rhodesiense; test: Antiprotozoal activity against T. b. rhodesiense was determined; assay type: functional; details: read-out: ED50 (the source's name); method in brief: as §3
Trypanosoma cruzi [9] = test: Antiprotozoal activity against Trypanosoma cruzi at a dose of 10 ug/mL.; assay type: functional
Method in brief: (§4)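 Trypanosoma cruzi of the Lac Z strain was tested, with benznidazol as the reference drug.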

[10] = test system: Trypanosoma brucei rhodesiense; test: Antiprotozoal activity against T. b. rhodesiense at a dose of 3 ug/mL.; assay type: functional; method in brief: as §3
Trypanosoma cruzi [11] = test: Antiprotozoal activity against Trypanosoma cruzi at a dose of 30 ug/mL. Compound was toxic to host macrophages; assay type: functional; method in brief: as §4
KB [12] = test: Toxicity in T. b. rhodesiense infected KB cells; assay type: functional; details: Homo sapiens, read-out: ED50 (the source's name); method in brief: as §1
[13] = test system: Trypanosoma brucei rhodesiense; test: Antiprotozoal activity against T. b. rhodesiense at a dose of 1 ug/mL.; assay type: functional; method in brief: as §3
Leishmania donovani [14] = test: Antiprotozoal activity against Leishmania donovani at a dose of 3 ug/mL.; assay type: functional; method in brief: as §2
Trypanosoma cruzi [15] = test: Antiprotozoal activity against Trypanosoma cruzi at a dose of 1 ug/mL.; assay type: functional; method in brief: as §4
Trypanosoma cruzi [16] = test: Antiprotozoal activity against Trypanosoma cruzi at a dose of 3 ug/mL.; assay type: functional; method in brief: as §4
Trypanosoma cruzi [17] = test: Antiprotozoal activity against Trypanosoma cruzi was determined; assay type: functional; details: read-out: ED50 (the source's name); method in brief: as §4
KB [18] = test: Toxicity in T. b. rhodesiense STIB900 infected KB cells; assay type: functional; details: Homo sapiens, read-out: ED50 (the source's name); method in brief: as §1
[19] = test system: Trypanosoma brucei rhodesiense; test: Antiprotozoal activity against T. b. rhodesiense STIB900 at a dose of 30 ug/mL
Trypanosoma cruzi [20] = test: Antiprotozoal activity against Trypanosoma cruzi Lac Z at a dose of 10 ug/mL.; assay type: functional; method in brief: as §4
[21] = test system: Trypanosoma brucei rhodesiense; test: Antiprotozoal activity against T. b. rhodesiense STIB900 was determined; assay type: functional; details: read-out: ED50 (the source's name); method in brief: as §3
Leishmania donovani [22] = test: Antiprotozoal activity against Leishmania donovani L82 was determined; assay type: functional; details: read-out: ED50 (the source's name); method in brief: as §2
Trypanosoma cruzi [23] = test: Antiprotozoal activity against Trypanosoma cruzi Lac Z was determined; assay type: functional; details: read-out: ED50 (the source's name); method in brief: as §4
Trypanosoma cruzi [24] = test: Antiprotozoal activity against Trypanosoma cruzi Lac Z at a dose of 30 ug/mL. Compound was toxic to host macrophages; assay type: functional; method in brief: as §4
Trypanosoma cruzi [25] = test: Antiprotozoal activity against Trypanosoma cruzi Lac Z at a dose of 3 ug/mL.; assay type: functional; method in brief: as §4
[26] = test system: Trypanosoma brucei rhodesiense; test: Antiprotozoal activity against T. b. rhodesiense STIB900 at a dose of 3 ug/mL.; assay type: functional; method in brief: as §3
KB [27] = test: Toxicity in Leishmania donovani L82 infected KB cells; assay type: functional; details: Homo sapiens, read-out: ED50 (the source's name); method in brief: as §1
Trypanosoma cruzi [28] = test: Antiprotozoal activity against Trypanosoma cruzi Lac Z at a dose of 1 ug/mL.; assay type: functional; method in brief: as §4
KB [29] = test: Toxicity in Trypanosoma cruzi Lac Z infected KB cells; assay type: functional; details: Homo sapiens, read-out: ED50 (the source's name); method in brief: as §1
[30] = test system: Trypanosoma brucei rhodesiense; test: Antiprotozoal activity against T. b. rhodesiense STIB900 at a dose of 10 ug/mL.; assay type: functional; method in brief: as §3
Leishmania donovani [31] = test: Antiprotozoal activity against Leishmania donovani L82 at a dose of 30 ug/mL. Compound was toxic to host macrophages; assay type: functional; method in brief: as §2
Leishmania donovani [32] = test: Antiprotozoal activity against Leishmania donovani L82 at a dose of 3 ug/mL.; assay type: functional; method in brief: as §2
Leishmania donovani [33] = test: Antiprotozoal activity against Leishmania donovani L82 at a dose of 10 ug/mL.; assay type: functional; method in brief: as §2
[34] = test system: Trypanosoma brucei rhodesiense; test: Antiprotozoal activity against T. b. rhodesiense STIB900 at a dose of 1 ug/mL.; assay type: functional; method in brief: as §3

COC(=O)c1onc(C(=O)[C@@H]2CCCN2C(=O)[C@@H]2CCCN2C(=O)OCc2ccccc2)c1C(=O)OC
IC50 (Prolyl endopeptidase): > 1000 nM

O=C(c1cc(-c2ccccc2)on1)[C@@H]1CCCN1C(=O)[C@@H]1CCCN1C(=O)OCc1ccccc1
inhibition at 30 µg/mL [1]: 99.9%
EC50 (Leishmania donovani [2]): 13.5 µg/mL (≈ 28.5 µM)
EC50 (KB [3]): 23 µg/mL (≈ 48.6 µM)
inhibition at 30 µg/mL (Leishmania donovani [4]): 100%
inhibition at 10 µg/mL [5]: 99.8%
EC50 (KB [6]): 23 µg/mL (≈ 48.6 µM)
inhibition at 10 µg/mL (Leishmania donovani [7]): 1.8%
EC50 [8]: 2.2 µg/mL (≈ 4.65 µM)
inhibition at 10 µg/mL (Trypanosoma cruzi [9]): 59.9%
inhibition at 3 µg/mL [10]: 83.4%
inhibition at 30 µg/mL (Trypanosoma cruzi [11]): 86.7%
EC50 (KB [12]): 23 µg/mL (≈ 48.6 µM)
inhibition at 1 µg/mL [13]: 7.7%
inhibition at 3 µg/mL (Leishmania donovani [14]): 0%
inhibition at 1 µg/mL (Trypanosoma cruzi [15]): 10.8%
inhibition at 3 µg/mL (Trypanosoma cruzi [16]): 29%
EC50 (Trypanosoma cruzi [17]): 6.7 µg/mL (≈ 14.1 µM)

O=C(c1cc(COCc2ccccc2)on1)[C@@H]1CCCN1C(=O)[C@@H]1CCCN1C(=O)CCCc1ccccc1
EC50 (KB [18]): > 300 µg/mL
inhibition at 30 µg/mL [19]: 99.9%
inhibition at 10 µg/mL (Trypanosoma cruzi [20]): 69.4%
EC50 [21]: 5.5 µg/mL (≈ 10.4 µM)
EC50 (Leishmania donovani [22]): 13.1 µg/mL (≈ 24.7 µM)
EC50 (Trypanosoma cruzi [23]): 4.7 µg/mL (≈ 8.87 µM)
inhibition at 30 µg/mL (Trypanosoma cruzi [24]): 86.7%
inhibition at 3 µg/mL (Trypanosoma cruzi [25]): 42.6%
inhibition at 3 µg/mL [26]: 6.9%
EC50 (KB [27]): > 300 µg/mL
inhibition at 1 µg/mL (Trypanosoma cruzi [28]): 16%
EC50 (KB [29]): > 300 µg/mL
inhibition at 10 µg/mL [30]: 95.5%
inhibition at 30 µg/mL (Leishmania donovani [31]): 100%
inhibition at 3 µg/mL (Leishmania donovani [32]): 0%
inhibition at 10 µg/mL (Leishmania donovani [33]): 6.9%
inhibition at 1 µg/mL [34]: 0.9%

Source: ChEMBL document CHEMBL1136179, “Prolylisoxazoles: potent inhibitors of prolyloligopeptidase with antitrypanosomal activity” (Bioorg Med Chem Lett, 2003)
